Measurements reported in article PMC11932705 (Results in chemistry, 2024).
Entries after “also recorded” stand apart in the source; their conditions may differ.

Test system: adult S. mansoni
Experiment: Single-concentration phenotypic severity score assay on adult worms
Format: cell-based, Schistosoma mansoni
Conditions: severity score assay at 5 μM
Summary of the method: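 Adult S. mansoni were exposed to test compound at 5 μM. Adherence, shape, density and mobility were scored visually at 2, 5, 24 and 48 h using a constrained set of phenotypic descriptors, each typically valued 1. The descriptor values were summed into a severity score from 0 (no activity) to 4 (maximal activity). Each compound was screened twice as a singleton and representative data are reported.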

Row | SMILES | Antischistosomal activity in words
1 | O=C(Nc1cc(C(F)(F)F)cnn1)c1ccc(C(F)(F)F)cc1 [compound 49, 4-(Trifluoromethyl)-N-(5-(trifluoromethyl)pyridazin-3-yl)benzamide] | abolished activity; also recorded: inactive against the worm
2 | O=C(Nc1cccc(C(F)(F)F)c1)c1cccc(C(F)(F)F)c1 [compound 33, 3-(Trifluoromethyl)-N-(3-(trifluoromethyl)phenyl)benzamide] | potency is lost
